In the library only some 3.2% were active in any assay of this set; here they are far more common.
Ecoli rRNA inh: reduced GFP signal of wild-type E. coli, primary screen, bacterial rRNA inhibitor project, GFP/RFP fluorescence, OD600, single point. E. coli WT GFP vs humanized-ribosome RFP mutants, 24 h; active compounds read low; DMSO median 0, no signal -100. GFP signal change (wild-type ribosome), % (test concentration not listed). 1.6% of 350,000 active. AID 720706, 2013;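 active = significant combined selectivity score with lowered wild-type GFP, culture density cut under 30%, mutant RFP and density less affected; inactive = any of these conditions unmet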
DENV2 CPE rescue: inhibitors of DENV2 cytopathic effect, primary screen, cell-based, plate reader, single concentration; DENV2-infected cells, cytopathic effect rescue; CPE inhibition, % at 9.99 µM; 1.7% of 350,000 active; AID 651640, 2012; in the data active = CPE inhibition above about 20%, passing the limit was not always enough; inconclusive = no clear call, values can overlap the other calls; tested in BHK-21 cells
Cneo AK release: Cryptococcus neoformans cell lysis inducers, primary screen, AK release luminescence, single concentration; AID 651654, 2012; lysis activity, % at 15 µM; C. neoformans lysis, adenylate kinase release luminescence, 4 h; normalised: neutral wells 0, clomiphene wells 100; 0.2% of 360,000 active;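 active = mean lysis activity across replicates of at least 80%, whatever share of replicates individually reach that level; inactive = mean lysis activity below 80%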
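Test system: log-phase Cryptococcus neoformans yeast cells; Quantity: yeast cell density of 5 × 10^6 cells/mL; Buffer or medium: YPD; Doses: single compound concentration per well; Timing: 4 h at 37 °C static, read 1 h later; Measured by: AK luminescence; Read-out basis: lysis from increased AK signal; Control set: Clomiphene as positive control.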
S100A4 MyoIIA: inhibitors of S100A4-myosin IIA peptide binding, primary screen, biochemical, fluorescence polarization, TAMRA-MyoIIA peptide. Protein S100-A4 (Homo sapiens), P26447. inhibition, % at 10.7 µM. 0.14% of 360,000 active. AID 652163, 2013;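 active = mean inhibition of at least 70% across replicates, with every replicate also reaching that level; inconclusive = mean inhibition reaches 70% but some replicates fall short; inactive = mean inhibition below 70%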
Target sequence (P26447 whole entry, looked up): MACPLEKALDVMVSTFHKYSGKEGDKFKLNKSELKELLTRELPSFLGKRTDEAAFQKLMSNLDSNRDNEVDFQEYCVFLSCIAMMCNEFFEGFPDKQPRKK
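Material: S100A4 monomer protein / Buffer or medium: 50 mM HEPES pH 7.2, 10 mM CaCl2, 100 mM KCl / Times: 5 min incubation before reading / Benchmarks: neutral control DMSO, positive control TFP / Reagent: labelled myosin peptide probe, 5 nM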
AF4-AF9 inh: inhibitors of AF4 peptide binding to AF9, primary screen, biochemical, AlphaScreen, biotin-AF4 peptide, FLAG-AF9, single point | Protein AF-9 (Homo sapiens), P42568 | inhibition, % at 10 µM | 0.47% of 350,000 active | AID 651704, 2012;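 active = every replicate reaching a set inhibition limit, whatever the replicate mean, cut at about 25% in these data; inconclusive = mean inhibition reaches that limit but some replicates miss it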
HepG2 cytotox: cytotoxicity in HepG2 cells, dose response, cytotoxicity control, cell-based, CellTiter-Glo luminescence, cherry-pick, set 4; shares compounds with Ecoli rRNA inh; HepG2 viability, ATP luminescence, 72 h; activity change, negative = cytotoxicity, unspecified at 26 µM; 30 tested, under 10 active;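 active = compounds whose fitted half-maximal signal-loss concentration is at most twice their highest valid dose; inconclusive = flat curve with 30 to 70% signal loss, or poor fit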
AID977621: growth inhibition of wild-type GFP E. coli, dose response, H69 mutant RFP, cherry-pick; AID 977621, 2014; shares compounds with Ecoli rRNA inh; activity change, negative = inhibition at 50 µM; E. coli wild-type GFP strain growth, fluorescence, 24 h; 1,900 tested, under 10 active;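 active = Wild-type ribosome reporter drop at least double the humanized mutant ribosome reporter drop, growth loss under a set limit; inconclusive = no clear call, values can overlap the other calls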;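 also: wild-type GFP and H69 mutant RFP strains grown together 50/50 in each well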
AID977628: E. coli growth inhibition, wild-type GFP versus h24 humanized RFP strain, dose response, h24 mutant RFP vs wild-type GFP, cherry-pick; shares compounds with Ecoli rRNA inh; 1,900 tested, under 10 active; activity change, negative = inhibition at 50 µM; AID 977628, 2014; E. coli WT GFP strain growth, fluorescence, 24 h;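 active = compound lowering the normal-ribosome reporter at least twice as much as the humanized-ribosome reporter, growth loss under a set limit; inconclusive = no clear call, values can overlap the other calls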;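 also: wild-type GFP and h24 humanized RFP strains co-cultured 1 to 1 per well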
Each line names hits and unclear results; the compound was inactive in the other large screens (follow-up assays come after a bar, where shown).

CC(C)NC(=O)N(C)C[C@H]1OCCCC[C@@H](C)Oc2ccc(NC(=O)Nc3cccc4ccccc34)cc2C(=O)N([C@@H](C)CO)C[C@H]1C	Ecoli rRNA inh -31 | AID977628 inconclusive
C[C@H](CO)N1C[C@H](C)[C@@H](CN(C)C(=O)Nc2cccc3ccccc23)OCCCC[C@H](C)Oc2ccc(NC(=O)Nc3cccc4ccccc34)cc2C1=O	none
C[C@H](CO)N1C[C@H](C)[C@@H](CN(C)C)OCCCC[C@H](C)Oc2ccc(NC(=O)Nc3cccc4ccccc34)cc2C1=O	none | AID977621 inactive | AID977628 inconclusive
CC(C)NC(=O)N(C)C[C@H]1OCCCC[C@@H](C)Oc2ccc(NC(=O)c3ccccc3)cc2C(=O)N([C@@H](C)CO)C[C@H]1C	Ecoli rRNA inh -20 | AID977621 inactive | AID977628 inconclusive
C[C@H](CO)N1C[C@H](C)[C@@H](CN(C)Cc2ccccc2)Oc2ncc(C#CCN(C)C)cc2C1=O	none
COc1ccc(CN2C[C@H](O)COC[C@@H]3O[C@@H](CC(=O)NCc4ccccc4Cl)CC[C@H]32)cc1	none
C[C@@H]1CCCCO[C@H](CN(C)CC2CC2)[C@H](C)CN([C@@H](C)CO)C(=O)c2cc(NC(=O)Nc3cccc4ccccc34)ccc2O1	Ecoli rRNA inh -27 (no result: S100A4 MyoIIA, AF4-AF9 inh) | HepG2 cytotox inactive
CO[C@@H]1CN(C)C(=O)c2cc(NC(=O)Nc3cccc(Cl)c3)ccc2OC[C@H](C)N(C)C[C@H]1C	none (no result: DENV2 CPE rescue, Cneo AK release, S100A4 MyoIIA, AF4-AF9 inh)
C[C@H]1CCCCO[C@@H](CN(C)C)[C@@H](C)CN([C@@H](C)CO)C(=O)c2cc(NC(=O)Nc3cccc4ccccc34)ccc2O1	none | AID977621 inactive | AID977628 inconclusive
COc1ccc2c3c([nH]c2c1)[C@H](CO)N(C(=O)Nc1ccc(F)cc1)CC31CCN(S(=O)(=O)c2cccs2)CC1	none (no result: Cneo AK release)
C[C@@H]1CCCCO[C@@H](CN(C)C)[C@@H](C)CN([C@H](C)CO)C(=O)c2cc(NC(=O)Nc3cccc4ccccc34)ccc2O1	none | AID977621 inactive | AID977628 inconclusive
C[C@@H]1CCCCO[C@@H](CN(C)CC2CC2)[C@H](C)CN([C@@H](C)CO)C(=O)c2cc(NC(=O)Nc3cccc4ccccc34)ccc2O1	none (no result: S100A4 MyoIIA, AF4-AF9 inh)
C[C@@H]1CCCCO[C@H](CN(C)C(=O)Nc2cccc3ccccc23)[C@@H](C)CN([C@H](C)CO)C(=O)c2cc(NC(=O)Nc3cccc4ccccc34)ccc2O1	none
C[C@@H]1CCCCO[C@H](CN(C)C(=O)Nc2cccc3ccccc23)[C@H](C)CN([C@@H](C)CO)C(=O)c2cc(NC(=O)Nc3cccc4ccccc34)ccc2O1	none
CCCNC(=O)C[C@@H]1CC[C@H]2[C@H](COc3ccc(NC(=O)NCC)cc3C(=O)N2C)O1	none
CCNC(=O)[C@@H]1[C@@H](CO)[C@@H]2Cn3c(ccc(-c4ccccc4F)c3=O)[C@H]1N2CC	none
C[C@H](CO)N1C[C@H](C)[C@H](CN(C)C)OCCCC[C@H](C)Oc2ccc(NC(=O)Nc3cccc4ccccc34)cc2C1=O	none | AID977621 inactive | AID977628 inconclusive
C[C@@H]1CCCCO[C@@H](CN(C)C)[C@H](C)CN([C@H](C)CO)C(=O)c2cc(NC(=O)Nc3cccc4ccccc34)ccc2O1	none | AID977621 inactive | AID977628 inconclusive
